Experimental findings from ChEMBL document CHEMBL1158601, “Discovery of a novel series of CXCR3 antagonists” (Bioorg Med Chem Lett, 2010) are described below.

Data set [1] is described as follows: Intrinsic clearance in mouse liver microsomes assessed per mg of protein. It counts as ADME, Microsome.
Data set [2] has as its target T1, C-X-C chemokine receptor type 5 (Homo sapiens) (UniProt P32302).
T1 sequence (whole entry): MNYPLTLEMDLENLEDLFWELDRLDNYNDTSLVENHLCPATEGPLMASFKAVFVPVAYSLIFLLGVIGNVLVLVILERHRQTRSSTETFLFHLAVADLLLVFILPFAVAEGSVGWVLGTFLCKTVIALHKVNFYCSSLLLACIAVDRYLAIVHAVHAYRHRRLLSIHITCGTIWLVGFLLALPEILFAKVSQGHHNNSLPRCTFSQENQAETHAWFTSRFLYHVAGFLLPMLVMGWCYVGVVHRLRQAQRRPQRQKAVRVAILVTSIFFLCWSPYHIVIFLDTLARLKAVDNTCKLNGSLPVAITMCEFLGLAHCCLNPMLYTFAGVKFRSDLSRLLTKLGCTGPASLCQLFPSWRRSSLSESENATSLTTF
Kind of data set: Antagonist activity at human CXCR5 expressed in mouse L1.2 cells assessed as inhibition of CXCL13-induced chemotaxis up to 10 uM after 4 hrs. It counts as functional, cell-based. The gist of the method:
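Counter-screen chemotaxis: CXCR5-overexpressing L1.2 cells stimulated with CXCL13, test compounds up to 10 µM.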

Data set [3] can be described thus: Aqueous solubility at pH 7.4. It counts as physicochemical. The settings on record: buffer. The essentials:
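Aqueous solubility measured at pH 7.4.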

Data set [4] in a line: Clearance in mouse at 0.2 mg/kg, iv. It counts as ADME, organism-based. On the set-up: dose 0.2 mg/kg, route intravenous. Particulars: in vivo.
In another data set the test system is Mus musculus. The experiment in a line: Clearance in mouse assessed as liver blood flow at 0.2 mg/kg, iv. It counts as ADME, organism-based. On the set-up: dose 0.2 mg/kg, route intravenous. The settings on record: in vivo.
Data set [5] can be described thus: Volume of distribution at steady state in mouse at 0.2 mg/kg, iv. It counts as ADME, organism-based. Details: dose 0.2 mg/kg, route intravenous. The settings on record: in vivo, read-out: Vdss.
A short description of data set [6]: Bioavailability in mouse at 10 mg/kg, po. It counts as ADME, organism-based. Particulars: in vivo.
Data set [7] can be described thus: Half life in mouse at 10 mg/kg, po. It counts as ADME, organism-based. On the set-up: dose 10 mg/kg, route oral. Particulars: in vivo.

Structures are written as SMILES. Active and inactive are the calls of the source. The calls are words filed in the database; no cut-off is given here.

As to `N#Cc1ccc(S(=O)(=O)N(Cc2ccc(-c3nnn[nH]3)c(F)c2)Cc2ccccc2F)cc1`, the microsomal CLint in data set [1] is 17 µL/min/mg. In addition, the result in data set [2] was inactive. The solubility in data set [3] was > 100 µM. Besides, in data set [4], the clearance was 28.3 mL/min/kg. Also, the “Fraction of Liver Blood Flow” value in the data set with Mus musculus is listed as 30%. The Vd in data set [5] came out at 1 L/kg. This molecule also showed a bioavailability in data set [6] of 83%. This molecule also showed a half-life in data set [7] of 60 min.

What is called microsomal CLint is the capacity of the preparation to metabolise the compound, expressed as a volume cleared per time. A low value points to slow turnover. Usually solubility stands for the concentration that dissolves in the medium under given conditions. A high value points to much dissolved substance. A word on the clearance: it is the volume of plasma or blood freed of the substance per unit of time. A word on the bioavailability: it is the share of a dose that reaches the circulation, judged against a reference dose that is usually intravenous. A lower bioavailability goes with poor availability. As a reminder, the half-life is the time in which the quantity being followed falls by half. Lower therefore signals fast loss.
